Screening data: PubChem BioAssay, several laboratories
HSF1 inh: HSF1 inhibition. NIH3T3-HGL HSE-luciferase, MG132-induced, luminescence 8 h; active compounds read low. activity change, negative = inhibition, % at 7.5 µM (by protocol). 300,000 compounds, 0.77% hits. AID 2098;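 active = more than half of replicate wells show activity change below -50%, luminescence cut by over half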;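 note: luciferase reports HSF-1 transcriptional activity via heat shock element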
Lmaj promast: Leishmania major promastigote growth inhibition; 200,000 compounds, 9% hits; Leishmania major promastigotes, resazurin fluorescence viability; AID 1063; inhibition, % at 10 µM; in the data active = inhibition above about 50%;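 note: promastigotes grown with compound for 44 hours at 28 °C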
Hsp70 act: switches on Hsp70 transcription. 200,000 compounds, 0.04% hits. activation, % at 10 µM. AID 1203. HeLa Hsp70 promoter luciferase reporter, luminescence; scaled: vehicle 0, proteasome-inhibitor control 100%;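 active = activation above the mean across all tested compounds plus 3 SD, cutoff set per campaign, cut at about 5.5% in these data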
HSF1 activator: increases HSF-1 driven luciferase reporter signal. NIH3T3-HGL HSF-1 luciferase reporter, MG132, 8 h; 100% = twice DMSO control signal. activation, % at 9 µM. 300,000 compounds, 1.7% hits;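 active = mean replicate activation of at least 50% with a set share of replicates each reaching 50%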
T cruzi repl: blocks replication of Trypanosoma cruzi; T. cruzi beta-gal in NIH3T3, luminescence, 90 h; inhibition, % (test concentration not listed); 300,000 compounds, 1.4% hits; AID 1885;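 active = mean inhibition across valid replicates above about 55%, limit read from the data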;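 note: signal also drops with host cell toxicity which is not excluded here; higher percent means less beta-gal luminescence so fewer parasites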
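System: NIH/3T3 fibroblasts plus reporter T. cruzi. Medium: DMEM plus 2% FBS. Probe or stimulus: 5000 reporter trypomastigotes per well. Compound: single 50 nL compound addition per well in DMSO. Incubation: co-culture of at least 90 h after 3 h attachment. Detection: GalScreen β-gal luminescence, detergent lysis, 60 min. Evaluation: parasite load inhibition, %.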
Numbers stand for hits; n = inactive; u = inconclusive; x = not tested or not shown. The full list was thinned out, with hits kept by preference.

SMILES	HSF1 inh	Lmaj promast	Hsp70 act	HSF1 activator	T cruzi repl
O=C(/C(=C/O)N=Nc1ccccc1)c1cccs1	n	83	n	n	n
CC(=O)O[C@]1(C(C)=O)CC[C@H]2[C@@H]3C=C(Cl)C4=CC(=O)CC[C@]4(C)[C@H]3CC[C@@]21C	n	68	n	n	n
CCOC(=O)C1=C(c2ccccc2)Nc2ncnn2C1c1ccc(OC)c(OC)c1OC (stereo not given)	n	86	n	n	56
O=C(NCCN1CCOCC1)c1ccc2c(c1)N(Cc1ccccc1)C(=O)c1ccccc1S2	n	x	x	n	n
O=C(/C=C/c1ccc2c(c1)OCO2)c1ccccn1	n	x	x	60	n
CCCCN(CCCC)C(=O)c1cc(Cl)ccc1[N+](=O)[O-]	n	n	n	n	n
CC(C)n1c(SCC(=O)NC2CCCCC2)nnc1-c1ccco1	n	x	x	67	n
COc1ccc(-c2nc3c4ccccc4ccn3c2CN2CCCCC2)cc1	n	100	n	n	n
CNc1ccc(Br)cc(C(=O)/C=C/c2ccc(OC)cc2)c1=O	n	n	n	n	n
COc1ccc(-c2nc3ccccc3n2OCC(=O)O)cc1	n	n	n	n	n
COC(=O)C(CC(C)C)NC(=O)c1cccs1 (stereo not given)	x	n	n	x	x
O=C(O)c1ccccc1C(=O)c1ccc2c(c1)N(Cc1ccc(Cl)c(Cl)c1)C(=O)CO2	n	99.6	n	n	n
O=S(=O)(NCC1OCCc2ccccc21)c1ccc(S(=O)(=O)N2CCOCC2)cc1 (stereo not given)	n	n	n	n	n
COc1ccccc1NS(=O)(=O)c1cc(NC(=O)C(C)C)ccc1N1CCCCC1	n	n	n	n	n
C=CCn1c2ccccc2c2nnc(SCC(=O)OCN3C(=O)c4ccccc4C3=O)nc21	n	n	n	n	n
O=C1S/C(=C\c2ccc(N3CCOCC3)o2)C(=O)N1c1ccccc1	n	n	n	n	n
COc1cccc(-c2nnc3n2N=C(c2cc(OC)ccc2OC)CS3)c1	n	n	n	n	n
CCOc1cccc(-c2nnc3n2N=C(c2cc(OC)ccc2OC)CS3)c1	n	66	n	n	n
O=C(NNC1CC(=O)N(c2ccc(Br)cc2)C1=O)c1cccnc1 (stereo not given)	n	n	n	n	n
O=C(NC(NC(=S)Nc1c(Cl)cccc1Cl)C(Cl)(Cl)Cl)c1cccc([N+](=O)[O-])c1 (stereo not given)	n	n	n	n	59
C=C(C)C1CCC(C)=C1COC(=O)Nc1ccccc1 (stereo not given)	n	96	n	n	n
Cc1cc(O)c(-c2cc(C(=O)NCc3ccc4c(c3)OCO4)[nH]n2)cc1C	n	n	n	n	n
Nc1ccc(-c2cnc(-c3ccc(N)cc3)nc2)cc1	n	n	n	n	n
CC(=O)NCCNC(=O)c1ccc(-n2c(C)ccc2C)cc1	n	n	n	n	n
O=C(Nc1cccc(C(F)(F)F)c1)c1ccccc1NC(=O)C1CCCCC1	n	57	n	n	n
SMILES	HSF1 inh	Lmaj promast	Hsp70 act	HSF1 activator	T cruzi repl
CCOC(=O)CNC(=O)CSc1ncnc2c1nnn2-c1ccc(F)cc1	n	n	n	95.5	n
CC(C)NC(=O)COC(=O)c1ccccc1C(=O)c1ccccc1	n	n	n	n	n
CN1/C(=C\C=C2/SC(=S)NC2=O)C(C)(C)c2ccccc21	n	91.9	n	n	75.3
O=C(C[n+]1cc(-c2ccc(F)cc2)n2c1CCC2)N1c2ccccc2Sc2ccccc21	n	91	n	n	n
Cc1ccc(S(=O)(=O)n2c([N+](=O)[O-])cnc2C)c(C)c1C	n	n	n	n	n
Cc1ccc(C(=O)N2CC(=O)Nc3ccc(F)cc3C2c2ccc(F)cc2)cc1[N+](=O)[O-] (stereo not given)	n	n	n	n	n
CC(C)CC(C(=O)NC1CCCC1)N(Cc1cccs1)C(=O)c1snc(C(N)=O)c1N (stereo not given)	n	93	n	n	n
CCCCn1c(N)c(N(CCOC)C(=O)CSCc2cccc(C)c2)c(=O)[nH]c1=O	n	x	x	n	n
Cn1cc(S(=O)(=O)N2CCCC2)cc1C(=O)Nc1cccc(C(F)(F)F)c1	n	x	x	n	n
CCOC(=O)C1(Cc2ccccc2)CCN(Cc2cccc(OC)c2O)CC1	n	68	n	n	n
N#Cc1cc([N+](=O)[O-])ccc1NCCN1CCOCC1	n	n	n	n	n
Cc1ccc(C(NC(=O)/C=C\c2ccc3c(c2)OCO3)C(=O)Nc2ccc3c(c2)OCO3)cc1 (stereo not given)	n	100	n	99	u
